# Measurements reported in ChEMBL document CHEMBL4732034, “Amino alcohol acrylonitriles as broad spectrum and tumour selective cytotoxic agents” (RSC Med Chem, 2021).
# What was measured:
# HT-29 = assay: Cytotoxicity against human HT29 cells assessed as growth inhibition measured after 72 hrs by SRB assay; format: functional
# Outline: (§1)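 Cancer lines were kept in DMEM with 10% FBS and glutamine at 37 °C, 5% CO2, and seeded at 2500–4000 cells per well in duplicate. Compound (from 40 mM DMSO stocks) was added 24 h after plating and left for 72 h. Cells were TCA-fixed, stained with SRB and read at 540 nm. GI50 came from an eight-point dose-response, using the change from day-0 optical density, with three to four independent replicates.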
# [1] = Cytotoxicity against human MCF10A cells assessed as growth inhibition measured after 72 hrs by SRB assay; format: cell-based, MCF-10A
# [2] = Cytotoxicity against human SJG2 cells assessed as growth inhibition measured after 72 hrs by SRB assay; format: functional; conditions: SJ-G2; outline: as §1
# DU-145 = assay: Cytotoxicity against human DU-145 cells assessed as growth inhibition measured after 72 hrs by SRB assay; format: functional; outline: as §1
# MIA PaCa-2 = assay: Cytotoxicity against human MIA cells assessed as growth inhibition measured after 72 hrs by SRB assay; format: functional; outline: as §1
# MCF7 = assay: Cytotoxicity against human MCF-7 cells assessed as growth inhibition measured after 72 hrs by SRB assay; format: functional; outline: as §1
# A-431 = assay: Cytotoxicity against human A431 cells assessed as growth inhibition measured after 72 hrs by SRB assay; format: functional; outline: as §1
# NCI-H460 = assay: Cytotoxicity against human H460 cells assessed as growth inhibition measured after 72 hrs by SRB assay; format: functional; outline: as §1
# A2780 = assay: Cytotoxicity against human A2780 cells assessed as growth inhibition measured after 72 hrs by SRB assay; format: functional; outline: as §1
# BE(2)-C = assay: Cytotoxicity against human BE2C cells assessed as growth inhibition measured after 72 hrs by SRB assay; format: functional; outline: as §1
# U-87 MG = assay: Cytotoxicity against human U87 cells assessed as growth inhibition measured after 72 hrs by SRB assay; format: functional, U-87MG ATCC; outline: as §1
SMILES,GI50 (HT-29) [µM],GI50 at 72 h [1] [µM],GI50 [2] [µM],GI50 (DU-145) [µM],GI50 (MIA PaCa-2) [µM],GI50 (MCF7) [µM],GI50 (A-431) [µM],GI50 (NCI-H460) [µM],GI50 (A2780) [µM],GI50 (BE(2)-C) [µM],GI50 (U-87 MG) [µM]
CN1CCN(CC(O)COc2ccc(/C=C(\C#N)c3ccc(Cl)c(Cl)c3)cc2)CC1 (racemic),1.2,2.4,2.2,2.4,2.6,2.3,1.8,2.6,2.5,2.4,2.7
N#C/C(=C\c1ccc(OCC(O)CN2CCN(c3ccc([N+](=O)[O-])cc3)CC2)cc1)c1ccc(Cl)c(Cl)c1 (racemic),> 50,> 50,> 50,> 50,> 50,> 50,> 50,> 50,> 50,> 50,> 50
N#C/C(=C\c1ccc(OCC(O)CN2CCOCC2)cc1)c1ccc(Cl)c(Cl)c1 (racemic),3.1,5.6,9.3,13,13,5.3,3,8.7,8.9,3,17
Cc1ccc(N2CCN(CC(O)COc3ccc(/C=C(\C#N)c4ccc(Cl)c(Cl)c4)cc3)CC2)cc1 (racemic),2.6,3.5,2.9,2.7,3,2.3,3.1,2.5,3,2.7,6
N#C/C(=C\c1ccc(OCC(O)CNC2CCCCC2)cc1)c1ccc(Cl)c(Cl)c1 (racemic),2,2.8,2.7,2.4,2.7,2.7,2.2,2.2,2.9,2.8,2.8
N#C/C(=C\c1ccc(OCC(O)CNc2ccc(Cl)cc2)cc1)c1ccc(Cl)c(Cl)c1 (racemic),7,17,15,15,14,11,15,11,10,14,16
N#C/C(=C\c1ccc(OCC(O)CNc2ccc(Br)cc2)cc1)c1ccc(Cl)c(Cl)c1 (racemic),6,13,11,13,11,5.3,11,6.8,10,11,16
N#C/C(=C\c1ccc(OCC(O)CN2CCCCCC2)cc1)c1ccc(Cl)c(Cl)c1 (racemic),1.7,3.1,5.3,4.6,5.5,2.8,2.9,3.5,3,2.6,3.8
N#C/C(=C\c1ccc(OCC(O)CN2CCN(c3ccccc3)CC2)cc1)c1ccc(Cl)c(Cl)c1 (racemic),3.3,4.8,9,3.5,5.7,4.1,6.3,4,6.3,16,5.4
CC1CCCN(CC(O)COc2ccc(/C=C(\C#N)c3ccc(Cl)c(Cl)c3)cc2)C1 (racemic),2.4,2.5,2.8,4,3.3,2.3,2.5,2.9,2.8,2.6,2.8
N#C/C(=C\c1ccc(OCC(O)CN2CCN(c3ccc(C(F)(F)F)cc3)CC2)cc1)c1ccc(Cl)c(Cl)c1 (racemic),–,> 50,> 50,> 50,> 50,> 50,> 50,> 50,> 50,> 50,> 50
N#C/C(=C\c1ccc(OCC(O)CN2CCN(c3ccc(Cl)cc3)CC2)cc1)c1ccc(Cl)c(Cl)c1 (racemic),9,18,24,32,17,15,27,28,15,> 50,> 50
N#C/C(=C\c1ccc(OCC(O)CN2CCCC2)cc1)c1ccc(Cl)c(Cl)c1 (racemic),1.5,2.9,3.7,4.2,5.6,2.8,2.6,3,2.7,2.8,5.6
N#C/C(=C\c1ccc(OCC(O)CN2CCC(c3ccccc3)CC2)cc1)c1ccc(Cl)c(Cl)c1 (racemic),1.9,2.5,2.5,2.7,2.4,2.5,2.6,2.7,2.7,2.6,2.9
CC(=O)c1ccc(N2CCN(CC(O)COc3ccc(/C=C(\C#N)c4ccc(Cl)c(Cl)c4)cc3)CC2)cc1 (racemic),7.7,7.5,> 50,12,> 50,11,30,> 50,40,> 50,> 50
Cc1ccc(CN2CCN(CC(O)COc3ccc(/C=C(\C#N)c4ccc(Cl)c(Cl)c4)cc3)CC2)cc1 (racemic),1.4,2.4,2.4,4.5,2.6,1.7,2.4,2.7,1.5,2,3.6
CC1CCN(CC(O)COc2ccc(/C=C(\C#N)c3ccc(Cl)c(Cl)c3)cc2)CC1 (racemic),1.7,2.7,3,4.6,3.4,2.3,2.6,2.9,2.7,2.6,2.9
